Test [1] in a line: inhibitors of TNFa-induced NFkB p65 translocation, primary screen, imaging, HUVEC, MLSMR starter and 10KST1 sets (AID 438).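 Also: compound added about 3h40 before a 20 min TNFalpha stimulation.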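 As to inhibition: signal is the nuclear over cytoplasmic p65 intensity ratio per well.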 To be noted: HUVEC TNFa-induced p65 nuclear translocation; cell count: measured here: nuclei count (cytotoxicity indicator), at 2.08 µM; inhibition: at 2 µM, stronger effect = higher value, 0% TNFa-plus-vehicle, 100% no-TNFa wells.
The nature of test [2]: endothelial E-selectin expression blockers – imaging, HUVEC, immunofluorescence, MLSMR starter and 10KST1 sets, primary screen (AID 487;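 active = visually confirmed hit in the image check and inhibition above 20%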;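 as to inhibition: signal is fraction of cell area covered by stained E-selectin grains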;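 as to nuclei count: 100% = median nuclei count of all wells on the same plate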). To be noted: HUVEC TNFalpha-induced E-selectin immunofluorescence imaging, at 2 µM; inhibition: stronger effect = higher value; nuclei count: measured here: cell number, toxicity.
Test [3] is described as follows: Primary imaging screen for DUSP6 inhibitors that restore phospho-Erk in transfected HeLa cells, chemical complementation (AID 609;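 active = compounds giving at least 50% inhibition in the cell-based MKP-3 phosphatase rescue imaging test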;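 as to inhibition: phospho-Erk level distribution per well compared with pooled transfected vehicle control wells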). To be noted: HeLa MKP-3 transfected, phospho-Erk imaging KS statistic, at 10 µM, cells stimulated with TPA for 15 min.
Test [4] concerns the target Dual specificity protein phosphatase 6 (Homo sapiens) (UniProt Q16828). Described as above. Particulars: HeLa MKP-3 transfected, phospho-Erk imaging KS statistic; at 10 µM; stronger effect = higher value; cells stimulated with TPA for 15 min.
Test [5] deals with Voltage-gated potassium channel subunit beta-2 (Rattus norvegicus) (UniProt P62483). The experiment in a line: inhibitors of rat Kvbeta2 reductase activity – biochemical, NADPH fluorescence, primary screen (AID 622;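 active = fluorescence slope higher than the sample average by over 3 SD, cut at about -0.22 in these data, passing the limit was not always enough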;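 also: slope of raw intensity against log time taken from 70 to 1610 s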). Particulars: recombinant KvBeta, 4-cyanobenzaldehyde reduction, at 10 µM, stronger effect = higher value.
The target is the same in test [6]. The experiment in a line: enhancers of rat Kvbeta2 NADPH turnover – biochemical, NADPH fluorescence, primary screen (AID 623;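 active = NADPH fluorescence slope more negative than the mean of all samples by about 3 SD, 99.7% confidence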;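 also: fluorescence intensity change per second fitted from 20 to 320 s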). Particulars: Recombinant KvBeta, NADPH fluorescence decrease slope, 10 min; at 10 µM; stronger effect = lower value.
For test [7], the target named is Alpha-2C adrenergic receptor (Homo sapiens) (UniProt P18825). The experiment in a line: compounds altering alpha2C-coupled GIRK flux – cell-based, HEK293 alpha2C/GIRK1/2, thallium flux, primary screen (AID 624;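 active = fluorescence slope after compound addition differing from the mean of all screened samples at 99.7% confidence, in either direction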;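 also: slope of fluorescence ratio to pre-addition baseline per second over 15 to 24 s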). To be noted: thallium flux BTC fluorescence, at 10 µM, actives lie on both sides.
Test [8] can be described thus: inhibitors of larval lipid processing in zebrafish, primary screen, whole organism, PED6 fluorescence, gall bladder and intestine (AID 686;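 active = a full or partial loss of lipid-probe fluorescence in the fish gall bladder, intestine or both, judged by eye; inactive = no fluorescence loss, or compound toxic to the fish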;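 also: larvae 5 to 7 days old with five fish per well; signal comes from phospholipase A2 cleavage of quenched PED6 carried via bile; overnight exposure to compound and PED6 before scoring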). Particulars: Zebrafish larvae PED6 lipid processing, fluorescence scoring; screened at 20 µM (by protocol). The procedure, abridged:
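Test system – live zebrafish larvae aged 5-7 days, whole organism · Buffer or medium – E3 fish medium · Reagent – quenched phospholipase substrate PED6, 100 nM final, ingested by larvae · Doses – 20 µM single dose · Incubation – overnight compound and PED6 incubation · Technique – visual fluorescence microscopy scoring of gall bladder, gut · Read-out basis – visual per-well fluorescence inhibition score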

Test [9] is described as follows: loss of swimming-algae plug formation – whole organism, Chlamydomonas reinhardtii, WT vs cilia-less mutant, absorbance, 96-well, primary screen (AID 463189;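 active = inhibition at or above 50% relative to wild type and mutant plate controls; inactive = inhibition below 50%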;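 also: 0% = wild type cc124 cells in DMSO and 100% = ciliumless bld1 mutant cells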). Particulars: Chlamydomonas reinhardtii gravitaxis, OD600 absorbance, 2 days; at 10 µM; stronger effect = higher value.
The mark [10] stands for this setting: measured here: cell density z-score.
Setting [11] is: measured here: nuclear c-Myc green intensity z-score.
Setting [12] is: measured here: nuclear pErk red intensity z-score, stronger effect = higher value.

Calls of active or inactive are those of the source.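 The calls were made as follows, unless noted: active = inhibition above 20% together with a positive visual image hit; inconclusive = visual image hit but inhibition not above 20%; inactive = no visual image hit.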

Chain of Voltage-gated potassium channel subunit beta-2 (Rattus norvegicus) (P62483 whole entry, looked up): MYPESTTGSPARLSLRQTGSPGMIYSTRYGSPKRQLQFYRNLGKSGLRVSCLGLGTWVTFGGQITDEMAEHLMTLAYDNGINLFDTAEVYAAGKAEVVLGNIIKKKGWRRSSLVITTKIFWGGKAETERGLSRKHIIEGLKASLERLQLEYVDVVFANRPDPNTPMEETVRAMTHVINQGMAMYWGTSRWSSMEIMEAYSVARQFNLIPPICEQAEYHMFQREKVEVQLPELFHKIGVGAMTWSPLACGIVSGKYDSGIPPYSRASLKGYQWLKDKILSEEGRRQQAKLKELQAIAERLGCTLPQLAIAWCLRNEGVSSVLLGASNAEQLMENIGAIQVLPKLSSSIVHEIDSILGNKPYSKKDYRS
Chain of Dual specificity protein phosphatase 6 (Homo sapiens) (Q16828 whole entry, looked up): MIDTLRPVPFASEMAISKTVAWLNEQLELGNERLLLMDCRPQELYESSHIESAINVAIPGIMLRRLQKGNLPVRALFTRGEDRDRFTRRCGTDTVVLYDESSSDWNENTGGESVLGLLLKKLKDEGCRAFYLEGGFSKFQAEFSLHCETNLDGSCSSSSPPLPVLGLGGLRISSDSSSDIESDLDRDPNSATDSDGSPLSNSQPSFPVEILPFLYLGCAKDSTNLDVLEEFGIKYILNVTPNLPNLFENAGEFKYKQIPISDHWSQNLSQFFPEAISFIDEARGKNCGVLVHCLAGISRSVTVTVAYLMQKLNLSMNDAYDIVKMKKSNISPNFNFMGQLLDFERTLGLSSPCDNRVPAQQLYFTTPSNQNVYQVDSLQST
Chain of Alpha-2C adrenergic receptor (Homo sapiens) (P18825 whole entry, looked up): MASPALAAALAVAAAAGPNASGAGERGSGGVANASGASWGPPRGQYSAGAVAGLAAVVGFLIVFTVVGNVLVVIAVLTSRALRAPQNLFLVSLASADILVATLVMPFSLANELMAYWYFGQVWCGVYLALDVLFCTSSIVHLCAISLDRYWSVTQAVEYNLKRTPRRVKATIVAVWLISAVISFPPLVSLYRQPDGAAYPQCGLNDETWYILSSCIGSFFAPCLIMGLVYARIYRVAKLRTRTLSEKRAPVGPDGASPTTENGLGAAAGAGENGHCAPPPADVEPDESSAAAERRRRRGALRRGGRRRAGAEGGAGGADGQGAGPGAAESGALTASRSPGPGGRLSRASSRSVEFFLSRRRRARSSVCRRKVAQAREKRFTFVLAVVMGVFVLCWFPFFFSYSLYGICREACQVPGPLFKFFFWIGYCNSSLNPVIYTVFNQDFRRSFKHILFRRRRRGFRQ

Take `CCOc1ccc(C2=Nn3c(nnc3-c3cccnc3)SC2)cc1`: the cell count in [1] stood at 732. Further, the inhibition in test [1] is 1.2% (inactive); in test [2], -49.1% (inactive); in test [4] it was -9.66% (inactive); in [9] it was 8.58% (inactive). The compound also showed a nuclei count in [2] of 186%. In addition, the results for the z-score in [3] (setting [10]), in test [3] (setting [11]) and in test [3] (setting [12]) were -0.574, 2.33 and 0.047, respectively. Besides, the fluorescence slope in [5] is -0.414 (inactive). For the same compound, the NADPH fluorescence slope in test [6] was -0.000128 (inactive). The slope in test [7] is 0.00953 (inactive). Besides, the outcome in test [8] was inactive.

On to `CC(O)Cn1ccccc1=N` (stereo unspecified), for which the cell count in [1] was 352. Moreover, the inhibition was -2% (inactive) in [1], -146% (inactive) in [2], -2.29% (inactive) in test [4] and 21.9% (inactive) in test [9]. Also, the nuclei count in test [2] worked out at 105%. Besides, the results for the z-score in test [3] (setting [10]), in test [3] (setting [11]) and in [3] (setting [12]) were 0.162, -0.0061 and 0.0768, respectively. Moreover, the fluorescence slope in test [5] is -0.293 (inactive). In addition, the NADPH fluorescence slope in test [6] was 7.7e-06 (inactive). Moreover, the slope in [7] is 0.00523 (inactive). For the same compound, the outcome in [8] was inactive.

For the compound `Cc1ccc(SCc2nnc(N)s2)cc1`, in [1], the cell count is 580. The inhibition in [1] is -16.4% (inactive); in test [2], 29.9% (inactive); in test [4], -15% (inactive); in test [9], 7.17% (inactive). Moreover, the nuclei count in test [2] was found to be 161%. Moreover, the values for the z-score in test [3] (setting [10]), in test [3] (setting [11]) and in [3] (setting [12]) were -0.876, -0.003 and 0.564, respectively. Also, the fluorescence slope in test [5] is -0.396 (inactive). In addition, the NADPH fluorescence slope in test [6] is -5.4e-05 (inactive). Moreover, the slope in test [7] was 0.00821 (inactive). The outcome in test [8] was inactive.

`CC1CN(c2oc(-c3cccs3)nc2C#N)CC(C)O1` (stereo unspecified): the cell count in test [1] was determined as 437. Besides, the inhibition was -13.6% (inactive) in test [1], -188% (inactive) in [2], 0.671% (inactive) in test [4] and 5.74% (inactive) in [9]. Further, the nuclei count in test [2] was determined as 178%. For the same compound, the z-score in [3] (setting [10]) was -0.465; in [3] (setting [11]), 0.306; in test [3] (setting [12]) it was 0.34. The fluorescence slope in test [5] was -0.0506 (inactive). Moreover, the NADPH fluorescence slope in test [6] was 4e-07 (inactive). For the same compound, the slope in test [7] was 0.00683 (inactive). Besides, the result in test [8] was inactive.

Take `Cc1cc(C)n(C(=O)CNC(=O)CCc2ccccc2)n1`: in test [1], the cell count was determined as 562. In addition, the inhibition in test [1] is -0.6% (inactive); in [2], 62.6% (inactive); in test [4], -1.75% (inactive); in test [9] it was -9.43% (inactive). Moreover, the nuclei count in test [2] stood at 151%. Besides, the z-score is 1.03 in test [3] (setting [10]), -0.553 in [3] (setting [11]) and -0.0899 in test [3] (setting [12]). Moreover, in test [5], the fluorescence slope was -0.411 (inactive). Moreover, in test [6], the NADPH fluorescence slope is -2.5e-05 (inactive). In addition, the slope in [7] was 0.00565 (inactive). Besides, in [8], the outcome was inactive.

As to `COc1cc(OC)cc(C(=O)N2CCC(N3CCCCCC3)CC2)c1`, in test [1], the cell count turned out to be 372. The inhibition in test [1] is -26.6% (inactive); in [2], -111% (inactive); in [4], 32.7% (inactive); in test [9], 29.1% (inactive). Further, the nuclei count in test [2] was determined as 132%. The z-score in [3] (setting [10]) was 2.06; in test [3] (setting [11]) it was -1.95; in [3] (setting [12]), -0.585. In addition, in [5], the fluorescence slope was -0.337 (inactive). Further, in [6], the NADPH fluorescence slope is -2.1e-05 (inactive). Moreover, the slope in test [7] was 0.00559 (inactive). Moreover, the outcome in test [8] is “inactive; toxic”.

Take `CSc1nnc(C)c(=O)[nH]1`: the cell count in [1] stood at 627. For the same compound, the inhibition is 3.2% (inactive) in [1], -23.8% (inactive) in test [2], -1.12% (inactive) in test [4] and 6% (inactive) in [9]. In [2], this compound returned a nuclei count of 149%. The z-score in test [3] (setting [10]) is 0.361; in test [3] (setting [11]), -1.1; in test [3] (setting [12]), -0.0421. In [5], the fluorescence slope is -0.463 (inactive). In test [6], the NADPH fluorescence slope is -0.000266 (inactive). Moreover, the slope in [7] was 0.00552 (inactive). Also, in [8], the compound was classed as inactive.

The inhibition is the relative decrease from the control value, in per cent.

The values are drawn from PubChem BioAssay.
